Laboratory results from ChEMBL document CHEMBL3085708, “Identification and profiling of 3,5-dimethyl-isoxazole-4-carboxylic acid [2-methyl-4-((2S,3'S)-2-methyl-[1,3']bipyrrolidinyl-1'-yl)phenyl] amide as histamine H(3) receptor antagonist for the treatment of depression” (Bioorg Med Chem Lett, 2013).
Values after ≈ are worked out from the molar mass of the structure shown.

How the values were obtained:
Salmonella typhimurium = experiment: Genotoxicity in Salmonella typhimurium at 3 to 1000 ug/mL by Ames-2 test; format: toxicity, organism-based; conditions: salmonella enterica subsp. enterica serovar typhimurium
Summary of the method: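 Ames II bacterial mutagenicity test over 3 to 1000 µg/mL.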

[1] = Drug metabolism in dog liver microsomes; format: ADME, Canis lupus familiaris; conditions: read-out: Drug metabolism
[2] = Solubility of the compound in form of crystalline free base in gastrointestinal tract simulated media; format: physicochemical
[3] = Inhibition of cytochrome P450 (unknown origin) by mechanism-based assay; format: ADME; conditions: human
Rattus norvegicus = experiment: Antidepression-like activity in po dosed rat assessed as decrease in immobility time by forced swimming test; format: functional
Summary of the method: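 Rat forced-swim test, immobility time as read-out. Test agent given po in MC/0.6% + H2O at 1, 3 and 10 mg/kg; imipramine reference at 60 mg/kg po.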

[4] = Solubility of the compound in form of crystalline free base in water; format: physicochemical
[5] = Oral bioavailability in OF1 mouse at 10 mg/kg; format: ADME, organism-based; conditions: in vivo
Summary of the method: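 Male OF1 mice given 2 mg/kg iv (50% 1-methyl-2-pyrrolidinone in saline, 1.0 mg/mL) and 10 mg/kg po (5% DMSO/0.5% MC/0.2% Tween80, 1.0 mg/mL); plasma and brain exposure measured; B/P ratio from iv AUC.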

[6] = Cmax in OF1 mouse brain at 10 mg/kg, po; format: ADME, organism-based; parameters: dose 10 mg/kg, route oral
Summary of the method: (§1)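 Oral PK at 10 mg/kg po in male OF1 mice (vehicle 5% DMSO/0.5% MC/0.2% Tween80, 1.0 mg/mL) and male Sprague-Dawley rats (vehicle 0.5% MC/0.2% Tween80, 1.0 mg/mL). Cmax and tmax taken from plasma and brain concentration–time profiles.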

[7] = Drug metabolism in rabbit plasma at 100 ng/ml after 4 hrs; format: ADME, cell-free, Oryctolagus cuniculus; conditions: read-out: Drug metabolism
Summary of the method: (§2)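 Compound spiked into blank plasma of human, mouse, rat, rabbit, macaque and dog at 100 ng/ml, then incubated in a 37 °C water bath for up to 4 h; percent metabolized reported.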

[8] = Elimination half life in Sprague-Dawley rat brain at 2 mg/kg, iv; format: ADME, organism-based; parameters: dose 2 mg/kg, route intravenous; conditions: read-out: beta t1/2 (converted)
Summary of the method: (§3)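 Single-dose PK; male OF1 mice and male Sprague-Dawley rats, 2 mg/kg iv and 10 mg/kg po. Mouse vehicles: iv 50% 1-methyl-2-pyrrolidinone in saline (1.0 mg/mL); po 5% DMSO/0.5% MC/0.2% Tween80 (1.0 mg/mL). Rat vehicles: iv saline (0.5 mg/mL); po 0.5% MC/0.2% Tween80 (1.0 mg/mL). Plasma and brain exposure read as AUC0-∞ and t1/2.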

[9] = Drug metabolism in macaque plasma at 100 ng/ml after 4 hrs; format: ADME, cell-free; conditions: macaca, read-out: Drug metabolism; summary of the method: as §2
[10] = Ratio of AUC (0 to infinity) in brain to plasma in OF1 mouse at 2 mg/kg, iv; format: ADME, organism-based; parameters: dose 2 mg/kg, route intravenous; conditions: brain and plasma, read-out: Ratio AUC
[11] = Elimination half life in OF1 mouse brain at 10 mg/kg, po; format: ADME, organism-based; parameters: dose 10 mg/kg, route oral; conditions: read-out: beta t1/2 (converted); summary of the method: as §3
[12] = Volume of distribution in Sprague-Dawley rat at 2 mg/kg, iv; format: ADME, organism-based; parameters: dose 2 mg/kg, route intravenous; conditions: in vivo
Summary of the method: (§4)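 Male Sprague-Dawley rats dosed 2 mg/kg iv in saline (0.5 mg/mL) and 10 mg/kg po in 0.5% MC/0.2% Tween80 (1.0 mg/mL); plasma and brain concentrations followed.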

[13] = Elimination half life in Sprague-Dawley rat plasma at 2 mg/kg, iv; format: ADME, organism-based; parameters: dose 2 mg/kg, route intravenous; conditions: read-out: beta t1/2 (converted); summary of the method: as §3
Histamine H3 receptor = Histamine H3 receptor (Homo sapiens, UniProt Q9Y5N1); experiment: Displacement of [3H]-methylhistamine from human histamine H3 receptor transfected in human 293 cells after 1 hr by scintillation counting analysis; format: cell-based
Cytochrome P450 2C19 = Cytochrome P450 2C19 (Homo sapiens, UniProt P33261); experiment: Inhibition of CYP2C19 (unknown origin) after 4 hrs; format: ADME
[14] = AUC (0 to infinity) in Sprague-Dawley rat brain at 10 mg/kg, po; format: ADME, organism-based; parameters: time infinity, dose 10 mg/kg, route oral; summary of the method: as §3
[15] = Cmax in Sprague-Dawley rat brain at 10 mg/kg, po; format: ADME, organism-based; parameters: dose 10 mg/kg, route oral; summary of the method: as §1
[16] = Drug metabolism in mouse plasma at 100 ng/ml after 4 hrs; format: ADME, cell-free; conditions: read-out: Drug metabolism; summary of the method: as §2
[17] = Tmax in Sprague-Dawley rat plasma at 10 mg/kg, po; format: ADME, organism-based; parameters: dose 10 mg/kg, route oral; summary of the method: as §4
[18] = Cmax in OF1 mouse plasma at 10 mg/kg, po; format: ADME, organism-based; parameters: dose 10 mg/kg, route oral; summary of the method: as §1
Heart = experiment: Toxicity in guinea pig heart assessed as effect on coronary pressure at 0.1 to 30 uM; format: tissue-based, Cavia porcellus
Mus musculus = experiment: Toxicity in mouse assessed as effect on behavioral activity at 10 to 30 mg/kg, po by Irwin test; format: organism-based; parameters: dose 10-30 mg/kg, route oral; conditions: in vivo
Summary of the method: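 Irwin exploratory general behaviour study in male mice; single oral doses of 0, 10 and 30 mg/kg; behavioural, neurologic and autonomic effects observed.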

[19] = Ratio of AUC (0 to infinity) in brain to plasma in Sprague-Dawley rat at 2 mg/kg, iv; format: ADME, organism-based; parameters: dose 2 mg/kg, route intravenous; conditions: brain and plasma, read-out: Ratio AUC

Histamine H3 receptor, sequence (Q9Y5N1 whole entry): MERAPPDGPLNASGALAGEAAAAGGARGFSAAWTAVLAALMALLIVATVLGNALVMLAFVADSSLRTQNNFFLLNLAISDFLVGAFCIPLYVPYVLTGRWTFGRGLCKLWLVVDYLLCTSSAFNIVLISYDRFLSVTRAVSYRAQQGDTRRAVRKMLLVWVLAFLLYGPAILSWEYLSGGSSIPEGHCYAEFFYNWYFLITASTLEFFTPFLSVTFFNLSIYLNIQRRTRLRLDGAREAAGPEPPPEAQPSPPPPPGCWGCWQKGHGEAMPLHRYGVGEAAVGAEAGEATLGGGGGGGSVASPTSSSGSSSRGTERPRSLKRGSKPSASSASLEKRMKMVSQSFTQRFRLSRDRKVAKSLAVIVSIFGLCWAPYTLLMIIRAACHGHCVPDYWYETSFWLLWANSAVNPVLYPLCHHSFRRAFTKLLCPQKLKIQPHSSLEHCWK
Cytochrome P450 2C19, sequence (P33261 whole entry): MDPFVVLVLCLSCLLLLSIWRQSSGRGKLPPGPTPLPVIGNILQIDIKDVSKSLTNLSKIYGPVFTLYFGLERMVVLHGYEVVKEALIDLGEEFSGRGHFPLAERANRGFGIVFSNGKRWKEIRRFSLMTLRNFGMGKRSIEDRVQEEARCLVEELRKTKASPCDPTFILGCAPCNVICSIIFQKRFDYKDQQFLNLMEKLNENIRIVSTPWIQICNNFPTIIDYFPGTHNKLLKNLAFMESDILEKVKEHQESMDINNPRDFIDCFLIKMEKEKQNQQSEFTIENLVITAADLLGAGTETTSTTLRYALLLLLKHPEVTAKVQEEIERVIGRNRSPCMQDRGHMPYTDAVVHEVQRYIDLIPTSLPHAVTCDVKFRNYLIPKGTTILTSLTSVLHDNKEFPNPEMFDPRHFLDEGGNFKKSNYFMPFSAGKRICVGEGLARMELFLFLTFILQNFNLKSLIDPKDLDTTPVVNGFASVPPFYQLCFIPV

With `Cc1cc(N2CC[C@H](N3CCC[C@@H]3C)C2)ccc1NC(=O)c1c(C)noc1C` the Activity (Salmonella typhimurium) was “Non-toxic”, the metabolised [1] was < 5% and the solubility [2] was > 2000 µg/mL. For the same compound, the “inhibition (INH)” value [3] was “Not Active”, the Activity (Rattus norvegicus) was “Dose-dependent effect” and the minimal effective dose (Rattus norvegicus; read-out: MED) was 10 mg/kg. It also gave a solubility [4] of 110 µg/mL (≈ 288 µM), a bioavailability [5] of 57% and a Cmax [6] of 2620 ng/mL. For the same compound, the metabolised at 4 h, 100 ng/ml [7] was < 5%, the half-life [8] was 108 min and the metabolised at 4 h, 100 ng/ml [9] was < 5%. The Kp [10] was 1.6, the half-life [11] was 282 min and the Vd [12] was 2.8 L/kg. For the same compound, the half-life [13] was 72 min, the Ki (Histamine H3 receptor) was 0.1 nM and the IC50 (Cytochrome P450 2C19) was > 100 µM. The AUC(0-inf) [14] was 3400 ng·h/mL, the Cmax [15] was 599 ng/mL and the metabolised at 4 h, 100 ng/ml [16] was < 5%. The Tmax [17] was 30 min, the Cmax [18] was 1680 ng/mL and the Activity (Heart) was “Non-toxic”. For the same compound, the Activity (Mus musculus) was “Non-toxic” and the Kp [19] was 1.1.
